One series deals with A549. The experiment in a line: Antitumor activity against human A549 cells xenografted in F344/N Jcl-rnu athymic rat assessed as reduction in number of CD31-positive cells in viable regions of tumor at 0.2 mg/kg, po administered once daily for 7 days by immunofluorescence staining analysis relative to control. As to conditions: time 7 day.
Series [1] in a line: Cmax in F344/N JcL-rnu athymic rat at 5 mg/kg, po measured upto 72 hrs by HPLC-MS/MS analysis. The series is classed as ADME, organism-based. As to conditions: in vivo. A digest of the protocol: (§1)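 Female F344/N JcL-rnu rats, four per group, single p.o. dose suspended in 0.5% methyl cellulose. Tail-vein blood sampled at set times to 72 h. Serum spiked with internal standard, deproteinated with acetonitrile, analysed by HPLC-MS/MS. Parameters derived by noncompartmental analysis.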

A further series has as its system MDA-MB-231. The experiment in a line: Antitumor activity against human MDA-MB-231 cells xenografted in gamma-irradiation induced RH-rnu/rnu athymic rat assessed as tumor growth inhibition at 1.0 mg/kg, po administered once daily for 2 weeks and measured on day 14 relative to control. As to conditions: MDA-MB-231, light or radiation study, 336 h, read-out: TGI. It is filed as functional. Put shortly:
(§2)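 Rats were γ-irradiated with 7 Gy whole body, and 24 h later received s.c. tumor cells. Fragments (20-30 mg) from ~1,500 mm3 tumors were then implanted s.c. into irradiated athymic rats. Oral dosing at 0.2 or 1 mg/kg or vehicle ran once daily for 2 weeks from day 0. Tumors were measured with calipers twice weekly (length×width²×0.5). TGI% was taken versus vehicle on day 14 (BxPC-3: day 13), with an unpaired t test on RTV.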
(Xenograft models place foreign cells or tissue in a host animal.)

The next series has as its system HUVEC. Description: Antiproliferative activity against VEGF-induced human HUVEC cells assessed as cell viability incubated for 72 hrs by WST-1 assay. For orientation: Formazan colour is commonly taken as a measure of viable cells.
Series [2] concerns the target T1, Mitogen-activated protein kinase 1 (Homo sapiens, UniProt P28482). The experiment in a line: Inhibition of ERK2 phosphorylation in EGF-stimulated serum-starved human HUVEC cells by immunoblotting analysis. It is filed as cell-based. For orientation: Immunoblotting shows a protein as a band on a membrane.
Series [3] can be described thus: Apparent oral clearance in F344/N JcL-rnu athymic rat at 5 mg/kg, po measured upto 72 hrs by HPLC-MS/MS analysis. The series is classed as ADME, organism-based. As to conditions: in vivo. A digest of the protocol: as §1
Series [4] has as its target T1, Mitogen-activated protein kinase 1. Description: Inhibition of ERK2 phosphorylation in VEGF-stimulated serum-starved human HUVEC cells by immunoblotting analysis. The series is classed as cell-based. A digest of the protocol:
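HUVECs serum-starved, treated with inhibitor (DMSO stock diluted in medium), then stimulated with VEGF. Lysates run on SDS-PAGE and immunoblotted with anti-phospho-p44/42 MAPK antibody. Four independent experiments.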

A further series deals with NCI-H460. Description: Antitumor activity against human NCI-H460 cells xenografted in gamma-irradiation induced RH-rnu/rnu athymic rat assessed as tumor growth inhibition at 1.0 mg/kg, po administered once daily for 2 weeks and measured on day 14 relative to control. It is filed as functional. Particulars: NCI-H460, light or radiation study, 336 h, read-out: TGI. Put shortly:
as §2

A short description of series [5]: Maximum concentration at steady state in F344/N JcL-rnu athymic rat at 0.2 mg/kg/day, po measured upto 72 hrs by HPLC-MS/MS analysis. It is filed as ADME, organism-based. As to conditions: in vivo. A digest of the protocol: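 Steady-state serum levels for repeated oral 0.2 mg/kg daily dosing were simulated from single-dose serum data (female F344/N JcL-rnu rats, four per group, tail-vein sampling to 72 h, HPLC-MS/MS, noncompartmental analysis), not measured directly.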

Another series has as its system Calu-6. The experiment in a line: Antitumor activity against human Calu-6 cells xenografted in RH-rnu/rnu athymic rat assessed as increased pericyte coverage at 0.2 mg/kg, po administered for 14 days by immunofluorescence staining analysis relative to control. The series is classed as functional. Particulars: time 14 day. A digest of the protocol:
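Calu-6 xenografted athymic rats were randomized at 273-275 mm3 and dosed orally for 2 weeks. Paraffin sections were double-stained with anti-CD31 and Cy3-anti-α-smooth muscle actin. Pericyte-associated endothelial cells were counted in six fields per tumor, with six tumors per group and Dunnett's test.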

A further series deals with SK-HEP1. The experiment in a line: Antitumor activity against human SK-HEP1 cells xenografted in gamma-irradiation induced RH-rnu/rnu athymic rat assessed as tumor growth inhibition at 1.0 mg/kg, po administered once daily for 2 weeks and measured on day 14 relative to control. It is filed as functional. As to conditions: SK-HEP1, light or radiation study, 336 h, read-out: TGI.

Activity calls are given as the source filed them. The calls are words filed in the database; no cut-off is given here.

Results on one compound are retold here after ChEMBL document CHEMBL5661970 (Cancer Res, 2006).

The Cmax is the maximum level reached in the sampled fluid or tissue. One may read the IC50 as the concentration at which inhibition is half-maximal. As usually defined, the CL/F is clearance divided by bioavailability, as obtained after extravascular dosing.

T1 sequence (P28482 whole entry): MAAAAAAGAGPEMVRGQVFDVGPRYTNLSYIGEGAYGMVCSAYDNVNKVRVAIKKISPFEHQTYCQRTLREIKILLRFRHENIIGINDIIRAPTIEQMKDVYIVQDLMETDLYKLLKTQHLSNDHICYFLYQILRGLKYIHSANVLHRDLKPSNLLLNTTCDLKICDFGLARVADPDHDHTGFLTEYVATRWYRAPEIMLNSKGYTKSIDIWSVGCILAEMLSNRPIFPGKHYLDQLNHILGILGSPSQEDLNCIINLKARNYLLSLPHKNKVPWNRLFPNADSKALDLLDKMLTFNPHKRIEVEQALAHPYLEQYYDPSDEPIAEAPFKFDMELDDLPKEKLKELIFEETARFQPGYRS

Take `COc1cc2nccc(Oc3ccc(NC(=O)Nc4cc(C)on4)c(Cl)c3)c2cc1OC` [TIVOZANIB]: the Activity in the series with A549 is 20.7%; in the series with Calu-6, 29.6%. The results for the maximum concentration (Cmax) in [1] and in series [5] were 2820 ng/mL and 124 ng/mL, respectively. In addition, the inhibition in vivo at 1 mg/kg in the series with MDA-MB-231 is > 100%; in the series on NCI-H460 it was 85.9%; with SK-HEP1, 89.9%. Also, the values for the 50% inhibitory concentration (IC50) (in the series on HUVEC; in series [4]) were 0.67 nM and 0.18 nM, respectively. The inhibition result in series [2] is “inactive”. Further, the CL/F in series [3] is 1.88 mL/min/kg.
